Measurements taken from ChEMBL document CHEMBL2321654, “Design, modification and 3D QSAR studies of novel naphthalin-containing pyrazoline derivatives with/without thiourea skeleton as anticancer agents” (Bioorg Med Chem, 2013).
Active and inactive are the calls of the source. The calls are words filed in the database; no cut-off is given here.

Columns and labels:
[1] = biological target: Receptor tyrosine-protein kinase erbB-2 (Homo sapiens, UniProt P04626); test: Inhibition of human recombinant HER-2 cytoplasmic domain (676 to 1245) autophosphorylation after 1 hr
Chain of Receptor tyrosine-protein kinase erbB-2 (P04626 whole entry, the tested form may be a part): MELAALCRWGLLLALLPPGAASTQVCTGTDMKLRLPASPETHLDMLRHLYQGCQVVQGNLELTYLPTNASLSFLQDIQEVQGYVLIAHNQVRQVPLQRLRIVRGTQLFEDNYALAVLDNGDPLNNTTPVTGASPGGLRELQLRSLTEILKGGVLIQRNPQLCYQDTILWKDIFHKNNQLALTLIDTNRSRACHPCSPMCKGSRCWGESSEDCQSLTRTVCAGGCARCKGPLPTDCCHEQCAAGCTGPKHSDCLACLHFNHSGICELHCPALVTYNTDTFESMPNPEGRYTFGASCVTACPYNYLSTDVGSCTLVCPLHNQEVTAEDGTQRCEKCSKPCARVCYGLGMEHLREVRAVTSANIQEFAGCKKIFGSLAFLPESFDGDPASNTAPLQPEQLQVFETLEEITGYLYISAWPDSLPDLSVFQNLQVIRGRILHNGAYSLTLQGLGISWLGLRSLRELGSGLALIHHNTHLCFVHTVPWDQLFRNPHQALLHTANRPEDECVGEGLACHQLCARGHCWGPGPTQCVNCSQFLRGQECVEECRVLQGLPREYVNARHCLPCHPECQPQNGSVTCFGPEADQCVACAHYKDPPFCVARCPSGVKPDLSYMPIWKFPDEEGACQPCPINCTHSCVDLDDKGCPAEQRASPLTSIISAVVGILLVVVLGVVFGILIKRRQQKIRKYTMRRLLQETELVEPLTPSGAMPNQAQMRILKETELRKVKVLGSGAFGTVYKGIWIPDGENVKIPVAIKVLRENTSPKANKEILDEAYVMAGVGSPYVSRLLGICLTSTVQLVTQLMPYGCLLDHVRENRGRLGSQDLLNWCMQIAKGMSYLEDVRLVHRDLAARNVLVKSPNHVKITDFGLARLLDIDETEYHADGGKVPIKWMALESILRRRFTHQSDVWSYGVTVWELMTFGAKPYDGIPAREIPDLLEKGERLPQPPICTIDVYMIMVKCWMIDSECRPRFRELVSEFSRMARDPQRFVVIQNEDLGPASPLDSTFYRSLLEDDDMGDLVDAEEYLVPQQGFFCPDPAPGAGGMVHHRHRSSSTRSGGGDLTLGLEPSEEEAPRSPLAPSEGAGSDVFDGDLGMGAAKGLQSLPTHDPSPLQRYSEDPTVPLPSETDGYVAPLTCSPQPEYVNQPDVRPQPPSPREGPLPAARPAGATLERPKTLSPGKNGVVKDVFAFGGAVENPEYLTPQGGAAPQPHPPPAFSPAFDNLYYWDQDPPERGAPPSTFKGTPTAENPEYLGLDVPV
Method in brief: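 His6-tagged HER-2 expressed in Sf-9 cells (3-day infection), purified by Ni-NTA at 4 °C. Enzyme (12.5 ng) preincubated with compound 10 min at room temperature, then 0.1 mM ATP-50 mM MgCl2 with MnCl2, Na3VO4 and DTT buffer added for 1 h. Autophosphorylation read by europium anti-phosphotyrosine DELFIA time-resolved fluorescence (ex 340/em 615 nm). Controls with and without ATP-MgCl2; triplicate.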

[2] = biological target: Receptor tyrosine-protein kinase erbB-3 (Homo sapiens, UniProt P21860); test: Inhibition of human recombinant HER-3 cytoplasmic domain (665 to 1339) autophosphorylation after 1 hr
Chain of Receptor tyrosine-protein kinase erbB-3 (P21860 whole entry, the tested form may be a part): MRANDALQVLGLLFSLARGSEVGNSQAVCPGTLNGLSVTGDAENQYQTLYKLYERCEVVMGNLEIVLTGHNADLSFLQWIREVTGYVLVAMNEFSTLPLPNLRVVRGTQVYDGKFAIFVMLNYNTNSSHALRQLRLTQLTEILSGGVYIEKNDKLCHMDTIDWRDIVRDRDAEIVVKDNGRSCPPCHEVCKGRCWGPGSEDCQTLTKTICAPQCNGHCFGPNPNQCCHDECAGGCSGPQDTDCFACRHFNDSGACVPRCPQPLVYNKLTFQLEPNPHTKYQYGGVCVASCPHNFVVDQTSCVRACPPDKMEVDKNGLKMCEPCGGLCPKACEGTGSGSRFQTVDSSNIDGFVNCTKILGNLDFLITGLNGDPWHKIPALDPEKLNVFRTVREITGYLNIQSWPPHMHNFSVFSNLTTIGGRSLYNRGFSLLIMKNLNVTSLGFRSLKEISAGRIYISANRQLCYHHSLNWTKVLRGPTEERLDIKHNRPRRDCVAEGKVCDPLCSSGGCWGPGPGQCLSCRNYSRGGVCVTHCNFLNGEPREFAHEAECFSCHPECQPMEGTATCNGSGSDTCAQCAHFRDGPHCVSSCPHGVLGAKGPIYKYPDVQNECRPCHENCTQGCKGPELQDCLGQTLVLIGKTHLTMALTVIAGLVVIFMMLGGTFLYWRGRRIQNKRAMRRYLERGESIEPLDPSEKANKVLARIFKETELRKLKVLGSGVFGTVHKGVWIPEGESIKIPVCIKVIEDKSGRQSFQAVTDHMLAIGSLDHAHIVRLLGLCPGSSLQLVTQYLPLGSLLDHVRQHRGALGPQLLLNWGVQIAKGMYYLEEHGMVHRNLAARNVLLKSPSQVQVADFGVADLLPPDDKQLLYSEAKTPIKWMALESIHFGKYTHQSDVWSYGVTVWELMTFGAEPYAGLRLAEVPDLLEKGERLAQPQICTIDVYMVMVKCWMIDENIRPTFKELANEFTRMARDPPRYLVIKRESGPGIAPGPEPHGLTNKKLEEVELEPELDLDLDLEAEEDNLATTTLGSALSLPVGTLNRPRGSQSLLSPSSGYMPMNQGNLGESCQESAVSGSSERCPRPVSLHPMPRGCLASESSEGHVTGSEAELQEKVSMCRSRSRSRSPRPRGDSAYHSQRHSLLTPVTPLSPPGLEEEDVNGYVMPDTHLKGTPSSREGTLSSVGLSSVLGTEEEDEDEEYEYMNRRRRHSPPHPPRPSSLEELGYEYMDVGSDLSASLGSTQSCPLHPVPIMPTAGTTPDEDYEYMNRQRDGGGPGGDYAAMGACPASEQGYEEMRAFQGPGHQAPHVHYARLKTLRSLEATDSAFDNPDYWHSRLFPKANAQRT
Method in brief: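 HER-3 cytoplasmic domain (aa 665–1339) from 1.8 Kb human cDNA. Assayed by the same DELFIA autophosphorylation procedure as EGFR/HER-2: compound preincubated with enzyme, ATP-MgCl2 for 1 h, europium anti-phosphotyrosine time-resolved fluorescence read-out.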

A549 = test: Antiproliferative activity against human A549 cells after 24 hrs by MTT assay; format: functional; details: A549, 24 h
Method in brief: (§1)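 MCF-7 and A549 cells grown in DMEM/10% FBS, 5% CO2, 37 °C; seeded at 1000 cells/well and left 24 h to reattach. Compound stocks 20 mM in DMSO, diluted in medium; 3-fold serial dilutions gave final […]. Exposure 24 h at 37 °C, then MTT read-out at 590 nm. GI50 calculated from absorbance.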

MCF7 = test: Antiproliferative activity against human MCF7 cells after 24 hrs by MTT assay; format: functional; details: MCF7, 24 h; method in brief: as §1
Focal adhesion kinase 1 = Focal adhesion kinase 1 (Homo sapiens, UniProt Q05397); test: Inhibition of human-recombinant full-length FAK after 4 hrs by kinase-Glo-luminescence assay
Chain of Focal adhesion kinase 1 (Q05397 whole entry): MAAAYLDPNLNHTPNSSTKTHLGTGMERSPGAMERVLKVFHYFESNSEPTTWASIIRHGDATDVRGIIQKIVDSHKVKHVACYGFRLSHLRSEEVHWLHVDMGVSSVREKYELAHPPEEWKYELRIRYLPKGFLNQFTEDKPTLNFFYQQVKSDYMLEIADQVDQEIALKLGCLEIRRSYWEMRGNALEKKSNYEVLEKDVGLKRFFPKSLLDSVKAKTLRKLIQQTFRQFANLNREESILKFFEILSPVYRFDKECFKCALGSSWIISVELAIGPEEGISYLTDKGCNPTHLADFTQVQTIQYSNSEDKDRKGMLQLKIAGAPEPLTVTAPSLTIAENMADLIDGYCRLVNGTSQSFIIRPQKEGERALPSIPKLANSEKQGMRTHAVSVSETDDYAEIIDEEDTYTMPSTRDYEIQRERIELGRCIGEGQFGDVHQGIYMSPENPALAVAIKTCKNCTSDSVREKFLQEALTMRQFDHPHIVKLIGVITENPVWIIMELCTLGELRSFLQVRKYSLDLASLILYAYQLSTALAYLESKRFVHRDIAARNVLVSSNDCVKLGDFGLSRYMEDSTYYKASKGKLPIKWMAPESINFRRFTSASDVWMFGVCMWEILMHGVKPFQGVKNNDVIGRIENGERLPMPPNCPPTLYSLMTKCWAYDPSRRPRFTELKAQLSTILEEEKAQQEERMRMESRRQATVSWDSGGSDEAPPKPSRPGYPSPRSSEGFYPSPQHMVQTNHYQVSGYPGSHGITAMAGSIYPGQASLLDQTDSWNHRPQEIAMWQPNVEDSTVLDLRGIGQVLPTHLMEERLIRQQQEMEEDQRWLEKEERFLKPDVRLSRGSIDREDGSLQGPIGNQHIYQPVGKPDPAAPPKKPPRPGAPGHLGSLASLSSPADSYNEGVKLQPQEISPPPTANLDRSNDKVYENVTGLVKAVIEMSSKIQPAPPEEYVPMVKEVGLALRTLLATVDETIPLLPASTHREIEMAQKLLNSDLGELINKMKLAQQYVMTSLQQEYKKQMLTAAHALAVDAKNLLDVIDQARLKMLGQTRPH
Method in brief: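 Full-length recombinant human FAK incubated with ATP and substrate in kinase buffer, with or without compound, for 4 h at room temperature. Final drug concentrations 100, 30, 10 and 3 µg/mL. Remaining ATP measured by Kinase-Glo luminescence.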

[3] = biological target: T1, Epidermal growth factor receptor (Homo sapiens, UniProt P00533); test: Inhibition of recombinant EGFR cytoplasmic domain (645 to 1186) (unknown origin) autophosphorylation after 1 hr
[4] = biological target: Vascular endothelial growth factor receptor 2 (Homo sapiens, UniProt P35968); test: Inhibition of VEGFR-2 (unknown origin) using gastrin as substrate after 1 hr by fluorescence assay
Chain of Vascular endothelial growth factor receptor 2 (P35968 whole entry, the tested form may be a part): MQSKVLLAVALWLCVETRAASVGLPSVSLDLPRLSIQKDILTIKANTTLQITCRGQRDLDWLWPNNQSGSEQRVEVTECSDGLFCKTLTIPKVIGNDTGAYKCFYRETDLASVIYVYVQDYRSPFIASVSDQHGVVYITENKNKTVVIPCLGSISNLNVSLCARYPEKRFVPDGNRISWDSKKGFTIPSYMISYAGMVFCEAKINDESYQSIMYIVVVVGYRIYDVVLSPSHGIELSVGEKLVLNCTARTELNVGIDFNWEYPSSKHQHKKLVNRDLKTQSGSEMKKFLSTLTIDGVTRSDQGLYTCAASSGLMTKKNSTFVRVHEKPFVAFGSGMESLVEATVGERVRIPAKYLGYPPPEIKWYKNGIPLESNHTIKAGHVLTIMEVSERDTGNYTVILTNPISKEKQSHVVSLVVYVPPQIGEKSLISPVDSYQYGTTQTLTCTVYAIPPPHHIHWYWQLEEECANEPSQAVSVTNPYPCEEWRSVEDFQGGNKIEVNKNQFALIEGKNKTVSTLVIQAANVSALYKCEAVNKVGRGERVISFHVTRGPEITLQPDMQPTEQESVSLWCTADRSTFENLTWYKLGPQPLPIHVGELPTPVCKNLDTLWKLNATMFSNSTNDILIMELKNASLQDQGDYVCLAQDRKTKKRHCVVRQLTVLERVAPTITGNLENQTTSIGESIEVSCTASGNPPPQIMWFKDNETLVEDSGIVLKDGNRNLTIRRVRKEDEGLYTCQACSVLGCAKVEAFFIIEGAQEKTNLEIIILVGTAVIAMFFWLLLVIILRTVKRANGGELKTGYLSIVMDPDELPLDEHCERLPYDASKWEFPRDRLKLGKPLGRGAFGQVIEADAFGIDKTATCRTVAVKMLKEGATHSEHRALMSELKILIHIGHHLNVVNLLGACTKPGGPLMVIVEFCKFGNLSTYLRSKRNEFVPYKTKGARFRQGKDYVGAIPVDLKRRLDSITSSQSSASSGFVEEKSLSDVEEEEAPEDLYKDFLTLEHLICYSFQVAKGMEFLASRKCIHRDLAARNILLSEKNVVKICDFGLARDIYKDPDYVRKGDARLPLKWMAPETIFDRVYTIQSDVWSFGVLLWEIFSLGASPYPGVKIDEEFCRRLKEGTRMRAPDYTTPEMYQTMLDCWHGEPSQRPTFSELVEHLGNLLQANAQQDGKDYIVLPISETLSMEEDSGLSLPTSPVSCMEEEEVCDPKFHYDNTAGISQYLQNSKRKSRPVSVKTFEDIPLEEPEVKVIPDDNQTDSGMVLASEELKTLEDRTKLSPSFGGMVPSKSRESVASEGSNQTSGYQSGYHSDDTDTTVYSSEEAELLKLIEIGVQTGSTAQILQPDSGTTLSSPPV
Method in brief: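 Phosphorylated or nonphosphorylated VEGFR-2 kinase domain, 5 nM, incubated with compound (10-point titration, 4 to 0.1 µM) and 1 µM gastrin substrate in Tris-HCl pH 7.5 with MgCl2, NaCl, EGTA, DTT, orthovanadate and BSA, 30 min at 25 °C. ATP then added to 11.8 µM final for 60 min at room temperature. Eu-anti-phosphotyrosine time-resolved fluorescence read at 665 nm; triplicate.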

[5] = biological target: T1, Epidermal growth factor receptor; details: A549, 0.02 to 0.32 uM
[6] = biological target: T1, Epidermal growth factor receptor; details: A549, 0.02 to 0.32 uM; remark: listed apart in the source

| IC50 [1] [nM] | IC50 [2] [nM] | GI50 (A549) [nM] | GI50 (MCF7) [nM] | IC50 (Focal adhesion kinase 1) [nM] | IC50 [3] [nM] | IC50 [4] [nM] | inhibition [5] | inhibition [6] | SMILES |
| --- | --- | --- | --- | --- | --- | --- | --- | --- | --- |
| 1040 | 63200 | 270 | 390 | 28700 | 520 | 2100 |  |  | Cc1ccc(C2=NN(C(N)=S)C(c3ccc4ccccc4c3)C2)cc1 (configuration not stated) |
| 2320 |  | 250 | 1030 |  | 490 |  |  |  | Brc1ccc(C2=NN(c3ccccc3)C(c3cccc4ccccc34)C2)cc1 (configuration not stated) |
| 1460 |  | 160 | 530 |  | 110 |  |  |  | Clc1ccc(C2=NN(c3ccccc3)C(c3ccc4ccccc4c3)C2)cc1 (configuration not stated) |
| 7240 |  | 1440 | 44500 |  | 2230 |  |  |  | NC(=S)N1N=C(c2ccccc2)CC1c1cccc2ccccc12 (configuration not stated) |
| 1450 |  | 160 | 550 |  |  |  |  |  | COc1ccc(C2=NN(c3ccccc3)C(c3ccc4ccccc4c3)C2)cc1 (configuration not stated) |
| 880 | 51700 | 310 | 350 | 9900 | 660 | 3200 |  |  | NC(=S)N1N=C(c2ccc(Cl)c(Cl)c2)CC1c1ccc2ccccc2c1 (configuration not stated) |
| 1980 |  | 200 | 810 |  | 140 |  |  |  | Clc1ccc(C2=NN(c3ccccc3)C(c3cccc4ccccc34)C2)cc1Cl (configuration not stated) |
| 3280 |  | 460 | 2120 |  | 1040 |  |  |  | COc1ccc(C2=NN(C(N)=S)C(c3ccc4ccccc4c3)C2)cc1 (configuration not stated) |
| 3590 |  | 490 | 2680 |  | 1070 |  |  |  | Fc1ccc(C2=NN(c3ccccc3)C(c3cccc4ccccc34)C2)cc1 (configuration not stated) |
| 2770 |  | 340 | 3790 |  |  |  |  |  | COc1ccc(C2CC(c3ccc(C)c(C)c3)=NN2C(N)=S)cc1 (configuration not stated) |
| 1890 |  | 220 | 730 |  | 240 |  |  |  | c1ccc(C2=NN(c3ccccc3)C(c3ccc4ccccc4c3)C2)cc1 (configuration not stated) |
| 9150 |  | 49100 | > 50000 |  | 5680 |  |  |  | NC(=S)N1N=C(c2ccc(Br)cc2)CC1c1cccc2ccccc12 (configuration not stated) |
| 2010 |  | 230 | 850 |  | 300 |  |  |  | Fc1ccc(C2=NN(c3ccccc3)C(c3ccc4ccccc4c3)C2)cc1 (configuration not stated) |
| 6680 |  | 1210 | 29100 |  | 2060 |  |  |  | Cc1ccc(C2=NN(C(N)=S)C(c3cccc4ccccc34)C2)cc1 (configuration not stated) |
| 3010 | 40200 | 160 | 1710 | 10300 | 100 | 3400 |  |  | COc1ccc(C2=NN(c3ccccc3)C(c3cccc4ccccc34)C2)cc1 (configuration not stated) |
| 1130 | 45300 | 130 | 390 | 11500 | 60 | 1560 |  |  | Cc1ccc(C2=NN(c3ccccc3)C(c3ccc4ccccc4c3)C2)cc1 (configuration not stated) |

| IC50 [1] [nM] | IC50 [2] [nM] | GI50 (A549) [nM] | GI50 (MCF7) [nM] | IC50 (Focal adhesion kinase 1) [nM] | IC50 [3] [nM] | IC50 [4] [nM] | inhibition [5] | inhibition [6] | SMILES |
| --- | --- | --- | --- | --- | --- | --- | --- | --- | --- |
| 5690 |  | 3210 | 13800 |  | 3010 |  |  |  | NC(=S)N1N=C(c2ccccc2)CC1c1ccc2ccccc2c1 (configuration not stated) |
| 3830 |  | 1980 | 3290 |  | 2520 |  |  |  | c1ccc(C2=NN(c3ccccc3)C(c3cccc4ccccc34)C2)cc1 (configuration not stated) |
| 6580 |  | 33500 | 27600 |  |  |  |  |  | NC(=S)N1N=C(c2ccc(Cl)c(Cl)c2)CC1c1ccc(O)cc1 (configuration not stated) |
| 1910 |  | 190 | 740 |  | 200 |  |  |  | Cc1ccc(C2=NN(c3ccccc3)C(c3cccc4ccccc34)C2)cc1 (configuration not stated) |
| 3870 |  | 260 | 3310 |  |  |  |  |  | NC(=S)N1N=C(c2ccc(Cl)cc2)CC1c1ccc2ccccc2c1 (configuration not stated) |
| 6840 |  | 180 | 33100 |  | 210 |  |  |  | NC(=S)N1N=C(c2ccc(Cl)c(Cl)c2)CC1c1cccc2ccccc12 (configuration not stated) |
| 4180 | 55600 | 170 | 4180 | 13600 | 160 | 4100 |  |  | COc1ccc(C2=NN(C(N)=S)C(c3cccc4ccccc34)C2)cc1 (configuration not stated) |
| 1280 |  | 360 | 480 |  | 710 |  |  |  | Brc1ccc(C2=NN(c3ccccc3)C(c3ccc4ccccc4c3)C2)cc1 (configuration not stated) |
| 3070 |  | 330 | 1820 |  | 680 |  |  |  | Clc1ccc(C2=NN(c3ccccc3)C(c3cccc4ccccc34)C2)cc1 (configuration not stated) |
| 5460 |  | 380 | 11200 |  |  |  |  |  | NC(=S)N1N=C(c2ccc(Cl)cc2)CC1c1cccc2ccccc12 (configuration not stated) |
| 1210 |  | 230 | 440 |  | 350 |  |  |  | NC(=S)N1N=C(c2ccc(Br)cc2)CC1c1ccc2ccccc2c1 (configuration not stated) |
| 1750 |  | 4180 | 880 |  | 3280 |  |  |  | NC(=S)N1N=C(c2ccc(F)cc2)CC1c1ccc2ccccc2c1 (configuration not stated) |
|  |  | 30 | 80 |  |  |  |  |  | C#Cc1cccc(Nc2ncnc3cc(OCCOC)c(OCCOC)cc23)c1 [ERLOTINIB] |
| 10600 |  | > 50000 | > 50000 |  | 8250 |  |  |  | NC(=S)N1N=C(c2ccc(F)cc2)CC1c1cccc2ccccc12 (configuration not stated) |
| 1020 | 35900 | 110 | 390 | 6200 | 50 | 1830 | Active | Active | Clc1ccc(C2=NN(c3ccccc3)C(c3ccc4ccccc4c3)C2)cc1Cl (configuration not stated) |
